According to publication PMC6916675 (Cancer Management and Research, 2019):
Entries after “also recorded” stand apart in the source; their conditions may differ.

Legend:
p4EBP1 = test: Immunohistochemistry of paired tumor biopsies, p4EBP1; format: in vivo, human; conditions: before treatment vs after approximately 15 days of treatment
[1] = Distribution of CC-115 to GBM tumor tissue; format: in vivo; conditions: human, GBM tumor tissue and plasma, oral, 10 mg BID
[2] = Bioavailability/food effect; format: in vivo, human; conditions: single oral dose with high-fat meal vs fasted
mTORC2 (pAKT.S473) = test: pAKT biomarker inhibition in stimulated blood monocytes; format: in vivo, human
How it was run: (§1)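 Blood sampled predose and up to 5 hrs postdose on cycle 1 days 1 and 15, plus around tumour biopsy (days 15–21). Markers: p4E-BP1 T37/T46 (mTORC1) and pAKT S473 (mTORC2). In Part B, CD14+ monocytes were stimulated with anti-IgD plus lipopolysaccharide (37°C, 15 min) and analysed by flow cytometry. Signal was expressed as molecules of equivalent fluorescein.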

[3] = Plasma pharmacokinetics of CC-115; format: in vivo, human; conditions: for AUC(0-inf) / Vd/F / AUC / Cmax / Tmax: human, plasma, oral; for Cmax: Plasma Cmax, mean (CV%); for Tmax: Plasma Tmax, median (min, max)
[4] = Urinary excretion of CC-115; format: in vivo, human; conditions: for Fe (fraction excreted unchanged in urine), mean (CV%) / Urine Ae24, mean (CV%): first dose
[5] = test system: advanced solid or hematologic malignancies; test: Antitumor efficacy; format: in vivo, human
How it was run: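 Investigators assessed response by RECIST 1.1, RANO, updated IWCLL or PCWG2 criteria. Solid tumours were restaged by CT or MRI after cycles 2, 4, 6, 9 and 12, every 6 cycles thereafter, and at end of treatment. Patients meeting IWCLL criteria but with persistent lymphocytosis were classed non-IWCLL. Best overall response frequency was tabulated. BA/FE substudy: 12 solid-tumour patients (GBM excluded).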

pAKT = test: Immunohistochemistry of paired tumor biopsies, pAKT; format: in vivo, human; conditions: before treatment vs after approximately 15 days of treatment
[6] = Safety and tolerability in Phase I patients; format: in vivo, human
mTORC1 (p4E-BP1.T37/T46) = test: p4E-BP1 biomarker inhibition in stimulated blood monocytes; format: in vivo, human
How it was run: as §1

[7] = Part A, repeat once-daily administration
[8] = patient with endometrial cancer (complete response)
[9] = 8 mg, first dose, 8 mg QD, n = 6
[10] = 8 mg, multiple doses, 8 mg QD, n = 7
[11] = 10 mg, first dose, 10 mg BID, n = 6
[12] = 10 mg, multiple doses, 10 mg BID, n = 7
[13] = 15 mg, first dose, 15 mg BID, n = 6
[14] = 15 mg, multiple doses, 15 mg BID, n = 5
[15] = 16 mg, first dose, 16 mg QD, n = 6
[16] = 16 mg, multiple doses, 16 mg QD, n = 8
[17] = 25 mg, first dose, 25 mg QD, n = 7
[18] = 25 mg, multiple doses, 25 mg QD, n = 5
[19] = 40 mg, first dose, 40 mg QD, n = 6
[20] = 40 mg, multiple doses, 40 mg QD, n = 4
[21] = Part A, efficacy evaluable n=39

For CCN1C(=O)CNc2ncc(-c3ccc(-c4nc[nH]n4)nc3C)nc21 [CC-115], the “Inhibition of p4EBP1 in paired tumor biopsies” value (p4EBP1) was “Moderate, not statistically significant, inhibition”, the Kp [1] was 0.713 and the “Decrease in Cmax on co-administration of the tablet with food” value [2] was ~ 40%. For the same compound, the “Delay in Tmax on co-administration of the tablet with food” value [2] was 3.5 h, the “Total exposure (AUC∞) fed versus fasted” value [2] was “similar; also recorded: comparable” and the “Median biomarker (pAKT)” value (mTORC2 (pAKT.S473); 10 mg BID cohort, after 3 hrs) was 84%. For the same compound, the “Dose above which mTORC2 (pAKT) was inhibited in peripheral blood monocytes” value (mTORC2 (pAKT.S473); [7]) was > 4 mg QD, the “Median decrease of pAKT” value (mTORC2 (pAKT.S473); Part B, 10 mg BID, day 15) was 80% and the “Inhibition of pAKT” value (mTORC2 (pAKT.S473); [8]) was 85%. The “Time for which pAKT inhibition was sustained” value (mTORC2 (pAKT.S473); postdose) was “at least 5 hrs”, the AUC(0-inf) ([3]; 8 mg) was 237 ng·h/mL and the Vd/F ([3]; 8 mg) was 294 L. For the same compound, the AUC ([3]; 8 mg, Plasma AUC12, mean (CV%), first dose, 8 mg QD, n = 6) was 180 ng·h/mL, the AUC ([3]; 8 mg, Plasma AUC24, mean (CV%), first dose, 8 mg QD, n = 6) was 236 ng·h/mL and the Cmax [3, 9] was 36.1 ng/mL. The Cmax [3, 10] was 40.9 ng/mL, the Tmax [3, 9] was 1.5 h and the Tmax [3, 10] was 1.5 h. The AUC(0-inf) ([3]; 10 mg) was 605 ng·h/mL, the Vd/F ([3]; 10 mg) was 189 L and the Cmax [3, 11] was 51.8 ng/mL. For the same compound, the Cmax [3, 12] was 75.2 ng/mL, the Tmax [3, 11] was 2.25 h and the Tmax [3, 12] was 1.42 h. The AUC(0-inf) ([3]; 15 mg) was 1310 ng·h/mL, the Vd/F ([3]; 15 mg) was 173 L and the Cmax [3, 13] was 134 ng/mL. It also gave a Cmax [3, 14] of 162 ng/mL, a Tmax [3, 13] of 1.04 h and a Tmax [3, 14] of 1.52 h. For the same compound, the AUC(0-inf) ([3]; 16 mg) was 625 ng·h/mL, the Vd/F ([3]; 16 mg) was 264 L and the Cmax [3, 15] was 88.7 ng/mL. For the same compound, the Cmax [3, 16] was 118 ng/mL, the Tmax [3, 15] was 2.95 h and the Tmax [3, 16] was 1.65 h. It also gave an AUC(0-inf) ([3]; 25 mg) of 1910 ng·h/mL, a Vd/F ([3]; 25 mg) of 149 L and a Cmax [3, 17] of 173 ng/mL. For the same compound, the Cmax [3, 18] was 198 ng/mL, the Tmax [3, 17] was 3 h and the Tmax [3, 18] was 1.52 h. For the same compound, the AUC(0-inf) ([3]; 40 mg) was 2130 ng·h/mL, the Vd/F ([3]; 40 mg) was 201 L and the Cmax [3, 19] was 167 ng/mL. It also gave a Cmax [3, 20] of 244 ng/mL, a Tmax [3, 19] of 2.25 h and a Tmax [3, 20] of 3 h. For the same compound, the “Increase of Cmax and AUC∞ with dose” value ([3]; single and multiple doses ranging from 4 to 40 mg) was “linear, dose-proportional”, the Excreted in urine ([4]; Part A) was “Less than 1%” and the “Fe (fraction excreted unchanged in urine), mean (CV%)” value ([4]; 8 mg QD, n = 6) was 0.25 (66) %. The “Urine Ae24, mean (CV%)” value ([4]; 8 mg QD, n = 6) was 19,748 (66) ng, the “Fe (fraction excreted unchanged in urine), mean (CV%)” value ([4]; 10 mg BID, n = 6) was 0.53 (108) % and the “Urine Ae24, mean (CV%)” value ([4]; 10 mg BID, n = 6) was 53,259 (108) ng. For the same compound, the “Fe (fraction excreted unchanged in urine), mean (CV%)” value ([4]; 15 mg BID, n = 6) was 0.72 (53) %, the “Urine Ae24, mean (CV%)” value ([4]; 15 mg BID, n = 6) was 107,283 (53) ng and the “Fe (fraction excreted unchanged in urine), mean (CV%)” value ([4]; 16 mg QD, n = 6) was 0.33 (108) %. For the same compound, the “Urine Ae24, mean (CV%)” value ([4]; 16 mg QD, n = 6) was 52,491 (108) ng, the “Fe (fraction excreted unchanged in urine), mean (CV%)” value ([4]; 25 mg QD, n = 7) was 0.41 (79) % and the “Urine Ae24, mean (CV%)” value ([4]; 25 mg QD, n = 7) was 103,312 (79) ng. The “Fe (fraction excreted unchanged in urine), mean (CV%)” value ([4]; 40 mg QD, n = 6) was 0.34 (55) %, the “Urine Ae24, mean (CV%)” value ([4]; 40 mg QD, n = 6) was 136,157 (55) ng and the “Stable disease, patients” value ([5]; BA/FE substudy) was 4 patients. For the same compound, the “Partial response (unconfirmed), patients” value ([5]; BA/FE substudy, breast carcinoma (5 patients)) was 2 patients, the “Stable disease, patients” value ([5]; BA/FE substudy, breast malignancies) was 1 patients and the “Stable disease, patients” value ([5]; BA/FE substudy, ovarian malignancies) was 2 patients. For the same compound, the “Stable disease, patients” value ([5]; BA/FE substudy, rectal malignancies) was 1 patients, the “Disease control rate (DCR)” value [5, 21] was 51% and the “Overall response rate (ORR)” value [5, 21] was 5%. For the same compound, the “6-month PFS” value ([5]; Part B, CLL/SLL) was 86%, the “Best response of SD by IWCLL and non-IWCLL criteria” value ([5]; Part B, CLL/SLL, June 2017) was 25% and the “PR by IWCLL criteria” value ([5]; Part B, CLL/SLL, June 2017) was 25%. For the same compound, the “PR by non-IWCLL criteria (persistent lymphocytosis)” value ([5]; Part B, CLL/SLL, June 2017) was 38%, the “Best response of SD” value ([5]; Part B, CRPC, 11 efficacy evaluable patients) was 64% and the “6-month PFS rate” value ([5]; Part B, ES) was 0%. For the same compound, the “Best response of SD” value ([5]; Part B, ES n=9) was 22%, the “Best response of nonprogression” value ([5]; Part B, GBM, 14 evaluable patients) was 21% and the “Best response of SD” value ([5]; Part B, HNSCC n=17) was 53%. The “Time in complete remission / tumor-free” value ([5]; one patient with endometrial cancer, 10 mg BID reduced to 8 mg BID) was > 4 years, the “Inhibition of pAKT in paired tumor biopsies” value (pAKT) was “Moderate, not statistically significant, inhibition” and the “Drug-related AE: diarrhea” value ([6]; Part A) was 25%. For the same compound, the “Drug-related AE: fatigue” value ([6]; Part A) was 50%, the “Drug-related AE: hyperglycemia” value ([6]; Part A) was 23% and the “Drug-related AE: nausea” value ([6]; Part A) was 41%. The “Drug-related AE: vomiting” value ([6]; Part A) was 41%, the “Grade 3 toxicities, patients” value ([6]; Part A) was 41% and the “Grade 3 toxicity: fatigue” value ([6]; Part A) was 7%. The “Grade 3 toxicity: hypertriglyceridemia” value ([6]; Part A) was 5%, the “Grade 3 toxicity: hypophosphatemia” value ([6]; Part A) was 7% and the “Grade 3 toxicity: maculopapular rash” value ([6]; Part A) was 5%. The “Grade 3 toxicity: stomatitis” value ([6]; Part A) was 5%, the “Patients requiring dose reduction from initially assigned dose levels” value ([6]; Part A) was 39% and the “Patients requiring drug interruption” value ([6]; Part A) was 93%. For the same compound, the “Patients who discontinued treatment due to AEs” value ([6]; Part A) was 7%, the “Patients with ≥1 drug-related AE” value ([6]; Part A) was 93% and the “Dose-limiting toxicities (increased transaminases and stomatitis)” value ([6]; Part A, 15 mg BID) was 2 DLTs. The “Dose-limiting toxicity (thrombocytopenia), patients” value ([6]; Part A, 16 mg QD) was 1 patient, the “Dose-limiting toxicity (stomatitis), patients” value ([6]; Part A, 25 mg QD) was 1 patient and the “Dose-limiting toxicities (hyperglycemia, asthenia, and fatigue), patients” value ([6]; Part A, 40 mg QD) was 2 of 6 patients. The “Maximum-tolerated dose (MTD)” value ([6]; Part A, once-daily schedule) was 25 mg QD, the “Non-tolerated dose (NTD)” value ([6]; Part A, once-daily schedule) was 40 mg QD and the “Maximum-tolerated dose (MTD)” value ([6]; Part A, twice-daily schedule) was 10 mg BID. The “Non-tolerated dose (NTD)” value ([6]; Part A, twice-daily schedule) was 15 mg BID, the “Patients requiring ≥1 dose reduction, range over cohorts” value ([6]; Part B overall) was 40–93% and the “Patients with dose reductions” value ([6]; Part B, GBM) was 93%. The “Median biomarker (p4E-BP1)” value (mTORC1 (p4E-BP1.T37/T46); 10 mg BID cohort, after 3 hrs) was 35%, the “Dose above which mTORC1 (p4E-BP1) was inhibited in peripheral blood monocytes” value (mTORC1 (p4E-BP1.T37/T46); [7]) was > 4 mg QD and the “Median decrease of p4E-BP1” value (mTORC1 (p4E-BP1.T37/T46); Part B, 10 mg BID, day 15) was 34%. For the same compound, the “Inhibition of p4E-BP1” value (mTORC1 (p4E-BP1.T37/T46); [8]) was 51% and the “Time for which p4E-BP1 inhibition was sustained” value (mTORC1 (p4E-BP1.T37/T46); postdose) was “at least 5 hrs”.
